Data as given in ChEMBL document CHEMBL1123382, “Potential tumor- or organ-imaging agents. 27. Polyiodinated 1,3-disubstituted and 1,2,3-trisubstituted triacylglycerols” (J Med Chem, 1986).
Where “and” joins values, the source holds several entries; their conditions need not be identical. Identical values can stand only once.

Key:
Rattus norvegicus [1] = assay: Biodistribution in Rat lung after 24 hours of iv administration; per g of tissue; assay type: ADME, organism-based; conditions: in vivo
Summary of the method: (§1)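 125I-labeled compound solubilized in normal saline with Tween-20 and given iv to rats, about 5-30 μCi (9-83 μg) per animal. Three to five rats per time point. Rats killed by exsanguination under ether anesthesia at 5 min, 30 min or 24 h. Organs minced, blotted free of blood and counted for radioiodine. Lines with "per g" are % administered dose per gram ± SEM.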

Rattus norvegicus [2] = assay: Compound (125I labeled) was evaluated for the total radioactivity in stacking gel at 30 min after intravenous administration.; assay type: functional
Summary of the method: (§2)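 Rat plasma taken 5 or 30 min after iv dosing of 125I-labeled compound (saline/Tween-20) and run on polyacrylamide gel electrophoresis. Gels sectioned and each section gamma-counted. Radioactivity in each band (stacking gel, lipoproteins, albumin, below-albumin) is given as % of total radioactivity applied to the gel.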

Rattus norvegicus [3] = assay: Compound was evaluated for the lipid soluble radioactivity extracted from rat plasma at 0.5 hr after intravenous administration.; assay type: functional
Summary of the method: (§3)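 Liver and plasma taken 0.5 or 24 h after iv dosing of 125I-labeled compound in rats (n = 3-5). Extracted by a modified Folch procedure; value is % lipid (CHCl3/MeOH)-extractable radioactivity ± SEM. Extracts run on TLC in hexane/ethyl acetate 5:2 against unlabeled standard, then 1-cm strips counted to give % parent compound.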

Rattus norvegicus [4] = assay: Biodistribution in Rat liver after 24 hours of iv administration; per g of tissue; assay type: ADME, organism-based; conditions: in vivo; summary of the method: as §1
Rattus norvegicus [5] = assay: (§4) Biodistribution in Rat liver after 30 minutes of iv administration; per g of tissue; assay type: ADME, organism-based; conditions: in vivo, 0.5 h; summary of the method: as §1
Rattus norvegicus [6] = assay: Liver radioactivity after iv administration of compound (30 min) in rats; assay type: functional, organism-based
Summary of the method: (§5)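 Rats (3-5 per time point) dosed iv with about 5-30 μCi (9-83 μg) of 125I-labeled compound in saline containing Tween-20. Killed by exsanguination under ether at 5 min, 30 min or 24 h. Liver removed, minced, blotted and counted. Values are % administered dose per organ, based on each animal's actual liver weight, ± SEM.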

Rattus norvegicus [7] = assay: Compound was evaluated for the lipid soluble radioactivity extracted from rat liver at 0.5 hr after intravenous administration.; assay type: functional; summary of the method: as §3
Rattus norvegicus [8] = assay: Biodistribution in Rat liver after 5 minutes of iv administration; per g of tissue; assay type: ADME, organism-based; conditions: in vivo; summary of the method: as §1
Rattus norvegicus [9] = assay: Compound was evaluated for the lipid soluble radioactivity extracted from rat liver at 24 hr after intravenous administration.; assay type: functional; summary of the method: as §3
Rattus norvegicus [10] = assay: Biodistribution in Rat heart after 24 hours of iv administration; per g of tissue; assay type: ADME, organism-based; conditions: in vivo; summary of the method: as §1
Rattus norvegicus [11] = assay: as §4; assay type: ADME, organism-based; conditions: in vivo, 0.5 h; summary of the method: as §1; remark: listed apart in the source
Rattus norvegicus [12] = assay: Compound (125I labeled) was evaluated for the total radioactivity in stacking gel 5 min after intravenous administration.; assay type: functional; summary of the method: as §2
Rattus norvegicus [13] = assay: Compound (125I labeled) was evaluated for the total radioactivity in high-density lipoprotein 5 min after intravenous administration.; assay type: functional; summary of the method: as §2
Rattus norvegicus [14] = assay: Biodistribution in Rat blood after 24 hours of iv administration; per g of tissue; assay type: ADME, organism-based; conditions: in vivo; summary of the method: as §1
Rattus norvegicus [15] = assay: Compound (125I labeled) was evaluated for the total radioactivity in low-density lipoprotein 5 min after intravenous administration.; assay type: functional; design: concentration or dose not given beside the values; summary of the method: as §2
Rattus norvegicus [16] = assay: Compound (125I labeled) was evaluated for the total radioactivity in high-density lipoprotein, at 30 min after intravenous administration.; assay type: functional; summary of the method: as §2
Rattus norvegicus [17] = assay: Liver radioactivity after iv administration of compound (24 h) in rats; assay type: functional, organism-based; summary of the method: as §5
Rattus norvegicus [18] = assay: Compound (125I labeled) was evaluated for the total radioactivity in low-density lipoprotein, at 30 min after intravenous administration.; assay type: functional; summary of the method: as §2
Rattus norvegicus [19] = assay: Evaluated for the total radioactivity in below albumin at 30 min after intravenous administration.; assay type: functional; summary of the method: as §2
Rattus norvegicus [20] = assay: Biodistribution in Rat blood after 30 minutes of iv administration; per g of tissue; assay type: ADME, organism-based; conditions: in vivo, 0.5 h; summary of the method: as §1
Rattus norvegicus [21] = assay: Liver radioactivity after iv administration of compound (5 min) in rats; assay type: functional, organism-based; summary of the method: as §5
Rattus norvegicus [22] = assay: Biodistribution in Rat lung after 5 minutes of iv administration; per g of tissue; assay type: ADME, organism-based; conditions: in vivo; summary of the method: as §1
Rattus norvegicus [23] = assay: Biodistribution in Rat lung after 30 minutes of iv administration; per g of tissue; assay type: ADME, organism-based; conditions: in vivo, 0.5 h; summary of the method: as §1
Rattus norvegicus [24] = assay: Compound was evaluated for the lipid soluble radioactivity extracted from rat plasma at 24 hr after intravenous administration.; assay type: functional; summary of the method: as §3
Rattus norvegicus [25] = assay: Biodistribution in Rat heart after 5 minutes of iv administration; per g of tissue; assay type: ADME, organism-based; conditions: in vivo; summary of the method: as §1
Rattus norvegicus [26] = assay: Biodistribution in Rat heart after 30 minutes of iv administration; per g of tissue; assay type: ADME, organism-based; conditions: in vivo, 0.5 h; summary of the method: as §1
Rattus norvegicus [27] = assay: Compound (125I labeled) was evaluated for the total radioactivity in albumin at 30 min after intravenous administration.; assay type: functional; design: concentration or dose not given beside the values; summary of the method: as §2
Rattus norvegicus [28] = assay: Compound (125I labeled) was evaluated for the total radioactivity in albumin 5 min after intravenous administration.; assay type: functional; design: concentration or dose not given beside the values; summary of the method: as §2
Rattus norvegicus [29] = assay: Biodistribution in Rat blood after 5 minutes of iv administration; per g of tissue; assay type: ADME, organism-based; conditions: in vivo; summary of the method: as §1
Rattus norvegicus [30] = assay: Biodistribution in Rat blood after 5 minutes of iv administration; assay type: ADME, organism-based; conditions: in vivo; summary of the method: as §1
Rattus norvegicus [31] = assay: Biodistribution in Rat heart after 30 minutes of iv administration; assay type: ADME, organism-based; conditions: in vivo, 0.5 h; summary of the method: as §1
Rattus norvegicus [32] = assay: (§6) Biodistribution in Rat liver after 30 minutes of iv administration; assay type: ADME, organism-based; conditions: in vivo, 0.5 h; summary of the method: as §1
Rattus norvegicus [33] = assay: Biodistribution in Rat lung after 24 hours of iv administration; assay type: ADME, organism-based; conditions: in vivo; summary of the method: as §1
Rattus norvegicus [34] = assay: Biodistribution in Rat blood after 24 hours of iv administration; assay type: ADME, organism-based; conditions: in vivo; summary of the method: as §1
Rattus norvegicus [35] = assay: Biodistribution in Rat liver after 5 minutes of iv administration; assay type: ADME, organism-based; conditions: in vivo; summary of the method: as §1
Rattus norvegicus [36] = assay: Biodistribution in Rat lung after 30 minutes of iv administration; assay type: ADME, organism-based; conditions: in vivo, 0.5 h; summary of the method: as §1
Rattus norvegicus [37] = assay: Biodistribution in Rat blood after 30 minutes of iv administration; assay type: ADME, organism-based; conditions: in vivo, 0.5 h; summary of the method: as §1
Rattus norvegicus [38] = assay: Biodistribution in Rat liver after 24 hours of iv administration; assay type: ADME, organism-based; conditions: in vivo; summary of the method: as §1
Rattus norvegicus [39] = assay: Biodistribution in Rat heart after 24 hours of iv administration; assay type: ADME, organism-based; conditions: in vivo; summary of the method: as §1
Rattus norvegicus [40] = assay: as §6; assay type: ADME, organism-based; conditions: in vivo, 0.5 h; summary of the method: as §1; remark: listed apart in the source
Rattus norvegicus [41] = assay: Biodistribution in Rat lung after 5 minutes of iv administration; assay type: ADME, organism-based; conditions: in vivo; summary of the method: as §1
Rattus norvegicus [42] = assay: Biodistribution in Rat heart after 5 minutes of iv administration; assay type: ADME, organism-based; conditions: in vivo; summary of the method: as §1
Rattus norvegicus [43] = assay: Compound (125I labeled)was evaluated for the total radioactivity in stacking gel 5 min after intravenous administration.; assay type: functional; summary of the method: as §2

Row | SMILES | Total radioactivity (Rattus norvegicus [2]) | Extracted (Rattus norvegicus [3]) | Parent compound (Rattus norvegicus [3]) | Radioactivity (Rattus norvegicus [6]) | Extracted (Rattus norvegicus [7]) | Parent compound (Rattus norvegicus [7]) | Extracted (Rattus norvegicus [9]) | Parent compound (Rattus norvegicus [9]) | Total radioactivity (Rattus norvegicus [12]) | Total radioactivity (Rattus norvegicus [13]) | Total radioactivity (Rattus norvegicus [15]) | Total radioactivity (Rattus norvegicus [16]) | Radioactivity (Rattus norvegicus [17]) | Total radioactivity (Rattus norvegicus [18]) | Total radioactivity (Rattus norvegicus [19]) | Radioactivity (Rattus norvegicus [21]) | Extracted (Rattus norvegicus [24]) | Parent compound (Rattus norvegicus [24]) | Total radioactivity (Rattus norvegicus [27]) | Total radioactivity (Rattus norvegicus [28]) | further results
1 | CCCCCCCCCCCCCCCC(=O)OC(COC(=O)CCc1c(I)cc(I)c(N)c1I)COC(=O)CCc1c(I)cc(I)c(N)c1I | 19% | 62.9% | 90.6% | 38.4 | 86.2% | 94.2% | 83.1% | 88% | 14.2% | 52.8% | 27.8% | 36.3% | 14.7 | 40.6% | 0.2% and 1.2% | 43.1 | 63.7% | 80% | 2.8% | 5% | Biodistribution (Rattus norvegicus [1]): 0.21%; Biodistribution (Rattus norvegicus [4]): 0.29% and 2.19%; Biodistribution (Rattus norvegicus [5]): 5.82%; Biodistribution (Rattus norvegicus [8]): 0.5% and 6.19%; Biodistribution (Rattus norvegicus [10]): 0.42%; Biodistribution (Rattus norvegicus [11]): 5.82%; Biodistribution (Rattus norvegicus [14]): 0.31%; Biodistribution (Rattus norvegicus [20]): 4.25%; Biodistribution (Rattus norvegicus [22]): 0.75%; Biodistribution (Rattus norvegicus [23]): 0.94%; Biodistribution (Rattus norvegicus [25]): 0.43%; Biodistribution (Rattus norvegicus [26]): 0.56%; Biodistribution (Rattus norvegicus [29]): 3.48%
2 | Nc1c(I)cc(I)c(CCCCCCCCCCCCCCCCC(=O)OCC(COC(=O)CCCCCCCCCCCCCCCCc2c(I)cc(I)c(N)c2I)OC(=O)CCCCCCCCCCCCCCCCc2c(I)cc(I)c(N)c2I)c1I | 3.8% | 70.1% | 29.2% | 38.8 | 50.7% | 15.1% | 73.4% | 9.5% | 6.4% | 32.7% | 32.2% | 28.1% | 3 | 15.1% | 7.1% and 6.8% | 54.4 | 54.2% | 20.2% | 46.2% | 20.3% | Biodistribution (Rattus norvegicus [30]): 4.14%; Biodistribution (Rattus norvegicus [31]): 0.92%; Biodistribution (Rattus norvegicus [32]): 5.28%; Biodistribution (Rattus norvegicus [33]): 0.07%; Biodistribution (Rattus norvegicus [34]): 0.06%; Biodistribution (Rattus norvegicus [35]): 0.52% and 6.68%; Biodistribution (Rattus norvegicus [36]): 0.94%; Biodistribution (Rattus norvegicus [37]): 2.1%; Biodistribution (Rattus norvegicus [38]): 0.14% and 0.44%; Biodistribution (Rattus norvegicus [39]): 0.03%; Biodistribution (Rattus norvegicus [40]): 5.28%; Biodistribution (Rattus norvegicus [41]): 1.08%; Biodistribution (Rattus norvegicus [42]): 0.74%
3 | CCC(Cc1c(I)cc(I)c(N)c1I)C(=O)OCC(COC(=O)C(CC)Cc1c(I)cc(I)c(N)c1I)OC(=O)C(CC)Cc1c(I)cc(I)c(N)c1I (centres undefined) | 9.9% | 90.5% | 89.1% | 26 | 89% | 92.9% | 91.7% | 92.3% | – | 48.2% | 33.4% | 55.8% | 66.8 | 27% | 0.3% and 1.9% | 22.4 | 83.4% | 75.1% | 5.3% | 2.9% | Biodistribution (Rattus norvegicus [30]): 6.95%; Biodistribution (Rattus norvegicus [31]): 0.39%; Biodistribution (Rattus norvegicus [32]): 2.79%; Biodistribution (Rattus norvegicus [33]): 0.58%; Biodistribution (Rattus norvegicus [34]): 0.14%; Biodistribution (Rattus norvegicus [35]): 0.87% and 3.57%; Total radioactivity (Rattus norvegicus [43]): 15.2%; Biodistribution (Rattus norvegicus [36]): 0.67%; Biodistribution (Rattus norvegicus [37]): 3.31%; Biodistribution (Rattus norvegicus [38]): 0.18% and 9.19%; Biodistribution (Rattus norvegicus [39]): 0.1%; Biodistribution (Rattus norvegicus [40]): 2.79%; Biodistribution (Rattus norvegicus [41]): 1.49%; Biodistribution (Rattus norvegicus [42]): 0.97%
